In paper PMC9057237 (RSC Advances, 2020):

Assays:
[1] = MTT cell viability assay; assay type: cell-based, rat; settings: rat, RBL-2H3 cells
Procedure, shortened: (§1)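 Cells grown in DMEM with 10% FBS, penicillin (100 U mL−1) and streptomycin (100 μg mL−1) at 37 °C under humidified 5% CO2. Pure compounds tested at 1 to 400 μM; viability read by MTT assay. Mean, n = 3, relative to untreated (DMSO) control.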

[2] = tested on: human neutrophils; test: Superoxide anion generation in fMLF/cytochalasin B-induced human neutrophils; assay type: cell-based; settings: for IC50: read-out: Superoxide anion generation IC50
Procedure, shortened: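 Human neutrophils taken from venous blood of healthy volunteers aged 20–30 years. Superoxide from activated cells measured as ferricytochrome c reduction. Pure compounds tested at 0.3–10 μM. Mean ± S.E.M., n = 3–6, vs 0.1% DMSO control; IC50 is the concentration giving 50% inhibition.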

[3] = molecular target: T1, neutrophil elastase (NE) (Homo sapiens, UniProt P08246); test: Cell-free elastase enzymatic activity assay; assay type: biochemical; settings: read-out: Inhibition of elastase enzyme activity
T1 sequence (P08246 30-247 limits assumed): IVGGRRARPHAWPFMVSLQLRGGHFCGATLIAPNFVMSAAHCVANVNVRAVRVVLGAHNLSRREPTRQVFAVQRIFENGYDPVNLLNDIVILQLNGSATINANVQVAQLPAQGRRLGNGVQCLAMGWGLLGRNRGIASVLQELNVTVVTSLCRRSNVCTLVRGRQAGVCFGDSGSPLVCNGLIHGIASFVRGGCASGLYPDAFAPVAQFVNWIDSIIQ
Procedure, shortened: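 Neutrophils (6 × 10^5 cells per mL) preheated 5 min at 37 °C with CaCl2 (1 mM), primed with CB (1.5 μg mL−1) for 2 min, then fMLF (0.1 μM) to release elastase. Cell-free supernatant taken after centrifugation (1000g, 5 min, 4 °C), warmed to 37 °C and given test compound (10 μM) or DMSO for 2 min. MeO-Suc-Ala-Ala-Pro-Val-p-nitroanilide (100 μM) added for 10 min; A405 read. Mean ± S.E.M., n = 4; t-test.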

[4] = tested on: human neutrophils; test: Elastase release in fMLF/cytochalasin B-induced human neutrophils; assay type: cell-based; settings: for inhibition at 10 µM / IC50: Homo sapiens, Neutrophil; for inhibition at 10 µM: read-out: Elastase release % Inhibition; for IC50: read-out: Elastase release IC50
Procedure, shortened: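 Neutrophils isolated from venous blood of healthy adult volunteers aged 20–30 years. Release from activated cells measured with MeO-Suc-Ala-Ala-Pro-Val-p-nitroanilide as elastase substrate. Pure compounds tested at 0.3–10 μM. LY294002 as positive control. Mean ± S.E.M., n = 3–6, vs 0.1% DMSO control; IC50 is the concentration giving 50% inhibition.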

[5] = tested on: SARS-CoV-2 M^pro; settings: read-out: M^pro inhibition IC50; cited from earlier work
[6] = tested on: RBL-2H3 cells; test: MTT cell viability assay; assay type: cell-based, rat; settings: 100 μM; MTT
Procedure, shortened: as §1

[7] = tested on: RBL-2H3 cells; test: A23187-induced degranulation; assay type: cell-based, rat; settings: mean ± S.E.M.
[8] = tested on: RBL-2H3 cells; test: Antigen-induced degranulation; assay type: cell-based, rat; settings: for % Inhibition of antigen-induced degranulation: mean ± SEM
[9] = tested on: human neutrophil elastase; settings: read-out: Human neutrophil elastase IC50; previous study; cited from earlier work
[10] = Homo sapiens, Neutrophil, read-out: Superoxide anion generation % Inhibition
[11] = at 10 μM, fMLF/CB-induced human neutrophils, mean ± S.E.M.

Compound	viability at 100 µM [1] [%]	inhibition at 10 µM [2, 10] [%]	IC50 ([2]; Homo sapiens, Neutrophil) [µM]	inhibition at 10 µM [3] [%]	inhibition at 10 µM [4] [%]	IC50 [4] [µM]	also measured
COc1cc(O)c2c(=O)c(OC)c(-c3ccc(O)c(OC)c3)oc2c1 [Compound 9, pachypodol]	> 90	67.5 ± 4.55	6.07 ± 0.65	20.3 to 27.1	31.6 ± 5.02	> 10	–
COc1cc(O)c2c(=O)c(OC)c(-c3ccc(O)cc3)oc2c1 [Compound 7, kumatakenin]	> 90	24.1 ± 2.75	> 10	20.3 to 27.1	22.9 ± 4.29	> 10	–
CN1CCCC(n2nc(Cc3ccc(Cl)cc3)c3ccccc3c2=O)CC1 (stereo not drawn) [Azelastine, reference compound]	–	–	–	–	–	–	viability at 20 µM [1]: > 90%
O=c1cc(-c2ccc(O)c(-c3c(O)cc(O)c4c(=O)cc(-c5ccc(O)cc5)oc34)c2)oc2cc(O)cc(O)c12 [amentoflavone]	–	–	–	–	–	–	IC50 [5]: 8.3 µM
O=c1c(-c2ccc(O)cc2)coc2cc(O)cc(O)c12 [Genistein, reference compound]	–	–	1.52 ± 0.17	–	31.6 ± 7.29	16.3 ± 4.26	inhibition at 3 µM [2, 10]: 67%
penduletin [Compound 8]	–	–	–	–	–	–	% Viability, RBL-2H3 [6]: >90%; % Inhibition of A23187-induced degranulation ([7]; 1 μM): 4.8 ± 3.9%; % Inhibition of A23187-induced degranulation ([7]; 10 μM): 25.1 ± 7.3%; % Inhibition of antigen-induced degranulation ([8]; 1 μM): 33.9 ± 8.6 %; % Inhibition of antigen-induced degranulation ([8]; 10 μM): 85.8 ± 5.1 %; IC50 ([8]; read-out: Antigen-induced degranulation IC50): 3.8 µM; Superoxide anion generation % Inhibition [2, 11]: 73.76 ± 5.24%; IC50 [9]: 65.4 µM; Elastase release % Inhibition [4, 11]: 33.00 ± 7.94%
